In ChEMBL document CHEMBL3784974, “Design and Structural Characterization of Potent and Selective Inhibitors of Phosphatidylinositol 4 Kinase IIIβ” (J Med Chem, 2016) one finds IC50 data, which are given here for two compounds.

In this assay the target is T1, Phosphatidylinositol 3-kinase C2 domain-containing subunit gamma (Homo sapiens, UniProt O75747).
T1 sequence (O75747 whole entry): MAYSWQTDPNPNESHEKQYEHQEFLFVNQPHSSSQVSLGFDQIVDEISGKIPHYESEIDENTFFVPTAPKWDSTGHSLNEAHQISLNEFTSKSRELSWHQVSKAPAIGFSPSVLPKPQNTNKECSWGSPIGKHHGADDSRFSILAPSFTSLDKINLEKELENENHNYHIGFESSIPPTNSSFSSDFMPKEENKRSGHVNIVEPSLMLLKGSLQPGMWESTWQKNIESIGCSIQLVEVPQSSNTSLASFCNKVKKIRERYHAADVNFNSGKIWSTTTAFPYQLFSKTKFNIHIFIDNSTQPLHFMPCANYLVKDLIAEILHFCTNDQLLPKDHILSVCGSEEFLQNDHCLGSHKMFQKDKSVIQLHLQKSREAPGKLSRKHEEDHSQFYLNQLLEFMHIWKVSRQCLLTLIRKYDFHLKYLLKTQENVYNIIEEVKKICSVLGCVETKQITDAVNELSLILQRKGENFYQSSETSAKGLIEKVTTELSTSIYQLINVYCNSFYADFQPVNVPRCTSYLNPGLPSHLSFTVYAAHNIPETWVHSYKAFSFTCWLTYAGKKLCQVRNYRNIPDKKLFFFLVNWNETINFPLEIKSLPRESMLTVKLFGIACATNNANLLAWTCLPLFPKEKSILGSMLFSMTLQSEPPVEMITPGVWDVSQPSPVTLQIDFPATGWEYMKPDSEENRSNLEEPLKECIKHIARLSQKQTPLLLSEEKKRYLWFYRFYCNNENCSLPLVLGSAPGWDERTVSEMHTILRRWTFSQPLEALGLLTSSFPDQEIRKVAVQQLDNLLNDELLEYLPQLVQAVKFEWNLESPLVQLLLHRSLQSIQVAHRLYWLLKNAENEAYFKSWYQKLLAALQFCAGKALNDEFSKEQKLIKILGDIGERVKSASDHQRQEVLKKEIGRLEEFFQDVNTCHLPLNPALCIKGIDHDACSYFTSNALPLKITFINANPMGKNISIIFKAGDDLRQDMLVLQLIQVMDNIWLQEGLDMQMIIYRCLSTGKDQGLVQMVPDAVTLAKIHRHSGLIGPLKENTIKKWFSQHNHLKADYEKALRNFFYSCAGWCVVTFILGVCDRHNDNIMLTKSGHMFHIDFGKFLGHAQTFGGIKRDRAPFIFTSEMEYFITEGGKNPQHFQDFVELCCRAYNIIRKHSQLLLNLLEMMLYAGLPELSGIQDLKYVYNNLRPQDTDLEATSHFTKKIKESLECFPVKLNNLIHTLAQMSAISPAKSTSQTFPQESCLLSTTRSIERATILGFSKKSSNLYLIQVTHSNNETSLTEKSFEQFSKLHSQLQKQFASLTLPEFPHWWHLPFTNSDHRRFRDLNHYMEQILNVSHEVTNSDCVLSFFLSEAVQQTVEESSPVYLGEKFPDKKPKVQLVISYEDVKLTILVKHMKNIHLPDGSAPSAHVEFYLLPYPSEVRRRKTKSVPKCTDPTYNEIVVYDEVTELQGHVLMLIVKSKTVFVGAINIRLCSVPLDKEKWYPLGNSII
Description: Inhibition of N-terminal GST-tagged recombinant human full length PI3KC2gamma expressed in baculovirus infected Sf21 insect cells preincubated for 15 mins followed by addition of cold ATP/gamma32P-ATP measured after 15 mins. In short, it runs like this: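 1 nM PI3KC2γ, 15 min inhibitor preincubation, 15 min reaction. Final: 50 mM HEPES pH 7.5, 100 mM NaCl, 0.03% CHAPS, 10 mM MgCl2, 1 mM EGTA, 2 mM DTT, 100 µM PI (PI:DOPS:DOPC), 500 ng/µL BSA, 2% DMSO, 10 µM ATP, 2 uCi γ32P-ATP. Nitrocellulose capture, phosphorimaging.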

Broadly, the IC50 is the concentration that gives 50% inhibition. With `COc1ccc(-c2sc(NC(=O)C(C)(C)C)nc2C)cc1S(=O)(=O)Nc1ccc(O)cc1`, the IC50 was found to be 1000 nM.

With `COc1ccc(-c2sc(NC(=O)C3CCCC3)nc2C)cc1S(=O)(=O)Nc1ccc(O)cc1`, the IC50 was 1000 nM.
